This is a sample that favours compounds with a hit; in the whole collection about 4% have one here.
NTR1 ag: activates human neurotensin receptor 1 | activation, % at 20 µM | NTR1-U2OS beta-arrestin-GFP spot imaging, agonist mode | P30989 | 330,000 tested, 0.17% active;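 active means activation at or above 40% of the spot to cytoplasm intensity ratio, with at least 20 cells analyzed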;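 further: 0% = DMSO without peptide and 100% = 100 nM NTR1 peptide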
TAAR1 antag: antagonists of human TAAR1 | Q96RJ0 | CHO RD-HGA16 TAAR1, Fluo-8 calcium fluorescence, antagonist | inhibition, % at 3 µM | 360,000 tested, 1.5% active;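 active means inhibition above a per-plate cutoff, the mean inhibition of test compounds on that plate plus 3 SD, cut at about 49% in these data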;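 further: 0% = DMSO plus EC80 beta-PEA response and 100% = DMSO alone without agonist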
Target sequence (Q96RJ0 whole entry, looked up): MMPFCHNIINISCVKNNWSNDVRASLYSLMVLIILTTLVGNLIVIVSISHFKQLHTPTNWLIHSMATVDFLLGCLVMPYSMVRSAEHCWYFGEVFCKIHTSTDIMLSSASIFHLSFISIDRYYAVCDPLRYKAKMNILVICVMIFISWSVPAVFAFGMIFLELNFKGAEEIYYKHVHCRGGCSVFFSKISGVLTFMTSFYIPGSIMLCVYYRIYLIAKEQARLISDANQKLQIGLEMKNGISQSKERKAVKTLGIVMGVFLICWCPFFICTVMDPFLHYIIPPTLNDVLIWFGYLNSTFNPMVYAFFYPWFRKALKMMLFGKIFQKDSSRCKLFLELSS
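Material: RD-HGA16 CHO cells with stable hTAAR1 and Gα16; Dosing: single nominal final test compound concentration of 3 µM; Schedule: seeding 17-24 h prior, 75-min 37 °C, 30-min RT dye loading; Detection: kinetic Fluo-8 calcium fluorescence measurement; Measure: % inhibition from peak post-agonist over basal fluorescence ratio; Benchmarks: vehicle and agonist controls.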
TAAR1 agonist: agonists of human TAAR1; AID 624467; 360,000 tested, 0.99% active; Q96RJ0; activation, % at 3 µM; CHO RD-HGA16 TAAR1, Fluo-8 calcium fluorescence; vehicle wells 0%, saturating PEA agonist 100%;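 active means activation above the mean activation of all test compounds in the run plus 3 SD, cut at about 38% in these data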
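System: CHO-derived RD-HGA16 cells with stable Gα16 and human TAAR1 / Times: 17-24 h plating, Fluo-8 75 min 37 °C, 30 min RT / Technique: calcium-sensitive Fluo-8 signal, excitation 470-495, emission 515-575 nm / Measure: % activation relative to PEA EC100 response / Benchmarks: DMSO and PEA EC100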
OX1R antag-1: antagonists of human orexin 1 receptor (OX1R); OX1R-expressing cells, FRET antagonist read-out; inhibition, % at 6.6 µM; 330,000 tested, 1.8% active; in the data active means inhibition mostly above about 38%, no sharp cut-off; inactive means mostly below about 40%;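 further: 0% = agonist challenge alone and 100% = reference antagonist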
CHO parental Ca: counter-screen: ATP calcium response change in parental CHO cells | 330,000 tested, 0.63% active | AID 463079 | inhibition, % at 5.6 µM | parental CHO-K1, ATP-induced calcium, Fluo-8 fluorescence;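 active means inhibition above that plate's mean sample inhibition plus 3 SD, cut at about 26% in these data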;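 further: 0% = ATP-challenged DMSO wells and 100% = DMSO wells without ATP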
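Material: Parental CHO cells | Reagent: ATP | Compound dosing: Single nominal dose of 5.6 µM per compound | Detection: Intracellular calcium via Fluo-8 no-wash fluorescent dye | Read-out: % inhibition of ATP-induced calcium mobilization | Benchmarks: Low control ATP plus DMSO, high control DMSO only | Replicates: Singlicate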
OX1R antag-2: human HCRTR1 antagonism; CHO/OX1R cells, Fluo-8 calcium fluorescence, orexin A; inhibition, % at 5 µM; 330,000 tested, 0.43% active;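 active means inhibition above its plate's threshold, mean inhibition of all tested compounds on the plate plus 3 SD, cut at about 37% in these data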;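 further: 0% = orexin A challenge wells and 100% = SB-334867-A antagonist wells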
TAAR1 nonsel count: nonselective antagonism, TAAR1 counter-screen; 2,400 tested, 77% active; AID 651780; inhibition, % at 3 µM; counterscreen cell line, calcium fluorescence, antagonist mode; shares compounds with TAAR1 antag; in the data active means inhibition above about 22%;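 further: CHO-Ga16 host cells stimulated with ATP at an EC80 level; 0% = agonist EC80 plus vehicle and 100% = vehicle without agonist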
TAAR1 antag conf: human TAAR1 antagonism, confirmed; TAAR1-expressing cells, fluorescence antagonist read-out; inhibition, % at 3 µM; shares compounds with TAAR1 antag; 2,400 tested, 40% active; in the data active means inhibition above about 49%;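 further: CHO-Ga16 host cells challenged with agonist PEA near its EC80; 0% = agonist at EC80 plus vehicle and 100% = vehicle with no agonist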
Ga16 ag counter: counter-screen for TAAR1 antagonists: nonselective Ga16 agonists; shares compounds with TAAR1 antag; Ga16-expressing cells, calcium fluorescence, agonist counterscreen; activation, % at 3 µM; 2,400 tested, 18% active; in the data active means activation above about 12%;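 further: 0% = vehicle wells and 100% = saturating stimulus response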
TAAR1 ag count: activates human TAAR1 in antagonist counter-screen; shares compounds with TAAR1 antag; hTAAR1 cell line, fluorescence activation, agonist mode; activation, % at 3 µM; 2,400 tested, 2% active; in the data active means activation above about 37%;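 further: CHO cells stably expressing TAAR1 with calcium dye readout; 0% = DMSO vehicle and 100% = full agonist response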
An asterisk follows results filed as active; . = not tested or not shown.

SMILES	NTR1 ag	TAAR1 antag	TAAR1 agonist	OX1R antag-1	CHO parental Ca	OX1R antag-2	TAAR1 nonsel count	TAAR1 antag conf	Ga16 ag counter	TAAR1 ag count
CSc1ccccc1NC(=O)N1CCCC(C(=O)c2ccc3c(c2)OCO3)C1 (stereo unspecified)	2	-17	1	28	-15	-9	.	.	.	.
Cc1cc(/C=N/NC(N)=S)c(C)n1-c1cccc(Cl)c1	0	12	21	9	-3	11	.	.	.	.
CCCCNC(=O)c1ccc2c(c1)S(=O)(=O)c1ccccc1C2=O	3	-12	12	.	.	.	.	.	.	.
COC(=O)c1ccc(S(=O)(=O)N(Cc2ccccc2)Cc2ccccc2)n1C	4	102*	0	9	-19	-32	12	10	0	-2
COc1ccc(NC(=O)CC(C)c2ccccc2)cc1S(=O)(=O)N1CCOCC1 (stereo unspecified)	0	-10	10	4	-16	-18	.	.	.	.
Cc1cccc(C(=O)Nc2ccc(C(=O)/C=C/c3cccnc3)cc2)c1	.	60*	18	22	-7	-16	33*	54*	13*	9
CCOc1ccc2ncc(S(=O)(=O)c3ccc(C)cc3)c(N3CCC4(CC3)OCCO4)c2c1	8	63*	8	28	-12	-13	20	46	4	0
COc1ccc(CCNC(=O)C(=O)NCC2CCCN2S(=O)(=O)c2ccccc2)cc1 (stereo unspecified)	2	65*	14	22	-22	5	27*	50*	11	18
COc1ccc(Cl)cc1NC(=O)C(OC)c1ccccc1 (stereo unspecified)	0	-5	3	7	15	-15	.	.	.	.
COc1cccc(CNC(=O)[C@H]2CCCN2C(=O)[C@H]2CCCN2C(=O)OC(C)(C)C)c1	.	-10	2	.	.	.	.	.	.	.
COc1ccc(C2CC(=O)C(c3cccc(C)c3)=CN2Cc2ccccc2)cc1 (stereo unspecified)	.	66*	3	.	.	.	22*	40	2	1
COc1ccc2c(c1OC)C(=O)N1c3ccccc3C(=O)N(c3ccc(F)cc3)C21 (stereo unspecified)	5	82*	19	35	-17	-24	28*	49*	8	11
CCCCNC(=O)CCC(=O)N1CCN(C(c2ccccc2)c2ccccc2)CC1	0	9	6	25	-19	-11	.	.	.	.
CC(=O)Oc1ccc(C(=O)Nc2cccc(-c3nnc(-c4ccco4)o3)c2)cc1	0	35	18	10	-8	-18	.	.	.	.
O=C(NCCc1ccc(F)cc1)C(=O)NCC1CCCN1S(=O)(=O)c1ccccc1 (stereo unspecified)	1	65*	16	58*	-24	4	27*	51*	10	14
O=C1c2ccccc2C(Nc2ccc3c(c2)OCCO3)N1c1ccc(Cl)cn1 (stereo unspecified)	2	50*	2	20	-11	-29	23*	38	2	3
CCOc1ccc(OCCSc2nc3ccccc3c(=O)[nH]2)cc1	8	63*	33	4	-4	-6	9	26	8	16
O=C(Nc1ccccc1)C1=C[C@@H](c2coc3ccccc3c2=O)C[C@@H](OCc2ccc(CO)cc2)O1	0	51*	8	27	-26	-24	20	25	2	-1
C[C@@H]1CN([C@@H](C)CO)S(=O)(=O)c2ccc(Br)cc2O[C@H]1CN(C)C(=O)c1ccccc1F	.	17	24	.	.	.	.	.	.	.
CC(OC(=O)[C@@H]1CCCN1C(=O)c1cccs1)C(=O)Nc1cccc([N+](=O)[O-])c1 (stereo partly specified)	12	66*	9	17	2	7	42*	47	13*	13
O=[N+]([O-])c1ccc2c(c1)nc1n2CCCCC1	-2	13	1	15	5	-4	.	.	.	.
Cc1c(P(=S)(c2ccccc2)c2ccccc2)[n+]2ccccc2n1CCc1ccccc1	.	-2	2	.	.	.	.	.	.	.
c1ccc(Oc2ccc(-n3cnnn3)cc2)cc1	2	105*	-1	11	1	-2	8	2	4	5
O=C1C2C3CCC(C3NCc3ccccc3)C2C(=O)N1Cc1ccccc1 (stereo unspecified)	2	55*	6	23	-28	-18	20	34	6	9
C[C@H](CO)N1C[C@H](C)[C@H](CN(C)C(=O)Nc2cccc(F)c2)Oc2cc(C#CC3(O)CCCC3)ccc2S1(=O)=O	.	-5	5	.	.	.	.	.	.	.
SMILES	NTR1 ag	TAAR1 antag	TAAR1 agonist	OX1R antag-1	CHO parental Ca	OX1R antag-2	TAAR1 nonsel count	TAAR1 antag conf	Ga16 ag counter	TAAR1 ag count
CC(/C=C(\NC(=O)c1ccccc1)C(=O)N=Nc1c(O)[nH]c2ccc(C)cc12)=C\c1ccccc1	0	65*	11	68	-19	-17	20	47	7	5
OC(c1cccc(Cl)c1)c1nc(-c2cc3ccccc3o2)cs1 (stereo unspecified)	.	61*	24	.	.	.	36*	49*	7	12
Cc1cc(O)cc(=O)n1-c1cccc(Br)c1	.	-20	1	.	.	.	.	.	.	.
COc1ccc(Br)cc1CN(C)C(=O)c1ccccc1OCc1c(C)noc1C	0	57*	9	11	-40	-25	23*	33	7	4
Cc1cccc(NC(=O)Cn2nnc(-c3cccs3)n2)c1C	1	66*	14	7	-1	0	20	46	4	7
CCCCCCCCN1C(=O)[C@@H](CC(=O)NCc2cccs2)C[C@@]2(C(=O)OC)C1=C[C@H](C1CCCC1)O[C@@H]2C	.	-12	-1	.	.	.	.	.	.	.
O=C(OCC(=O)N1CCN(C(=O)c2ccco2)CC1)c1cc(-c2cccc(Br)c2)nc2ccccc12	5	58*	17	62*	-22	24	34*	44	5	1
O=C(CCCSCCCC(=O)NN=Cc1ccccc1)NN=Cc1ccccc1	.	66*	22	.	.	.	43*	56*	10	44*
CCOc1ccc2nc(NC(=O)CN3CCC(n4nnc5cc(F)ccc54)CC3)sc2c1	7	68*	14	34	11	-15	23*	42	6	6
Cc1ccc(S(=O)(=O)NNC(=O)c2ccoc2C)cc1	1	-37	1	19	-11	-10	.	.	.	.
C=CCN1C(=O)N(c2ccccc2)C(=O)C1CC(=O)Nc1ccc(OC)cc1 (stereo unspecified)	0	-9	0	5	-2	-10	.	.	.	.
O=C(CSCC(=O)NN=Cc1ccccc1)NN=Cc1ccccc1	.	-12	31	.	.	.	.	.	.	.

Assay outcomes as filed in PubChem.
